Assay results taken from ChEMBL document CHEMBL1140337, “Synthesis and structure-activity relationships of a new series of retinoid-related biphenyl-4-ylacrylic acids endowed with antiproliferative and proapoptotic activity” (J Med Chem, 2005).

Assays:
IGROV-1 [1] = assay: Concentration of compound required for inhibition of (IGROV-1) human ovarian carcinoma cell growth by 50%; assay type: functional, cell-based
Procedure, shortened: (§1)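 Ovarian carcinoma cells in log-phase growth seeded in duplicate; drug added 24 h after seeding, cells harvested after 72 h of exposure and counted with a cell counter. IC50 = concentration giving 50% fewer cells than untreated control. Where SD is reported, mean of three independent experiments.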

NB-4 = assay: Concentration of compound required for inhibition of (NB4) human promyelocytic leukemia cell growth by 50%; assay type: functional, cell-based
Procedure, shortened: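 Leukemia cells exposed to drug for 24 h; growth inhibition assessed by cell counting at 72 h. IC50 = concentration reducing cell number 50% versus untreated control. Where SD is given, mean of three independent experiments.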

[2] = Effective concentration against retinoic acid receptor gamma in COS-7 cells co-expressing DR5-tk-CAT reporter; value range (0.6-1.5); assay type: cell-based
Procedure, shortened: (§2)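 COS-7 cells transfected with the relevant RAR isoform (alpha, beta or gamma) plus a DR5-tk-CAT reporter. 24 h post-transfection, cells treated 24 h with increasing compound concentrations. CAT activity measured in cell extracts, normalized to a beta-galactosidase transfection control.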

[3] = Effective concentration against retinoic acid receptor alpha in COS-7 cells co-expressing DR5-tk-CAT reporter; value range (5.6-59.1); assay type: cell-based; procedure, shortened: as §2
[4] = biological target: T1, Retinoic acid receptor beta (Homo sapiens, UniProt P10826); assay: Effective concentration against retinoic acid receptor beta in COS-7 cells co-expressing DR5-tk-CAT reporter; value range (7.5-41.1); assay type: cell-based; procedure, shortened: as §2
T1 sequence (P10826 whole entry): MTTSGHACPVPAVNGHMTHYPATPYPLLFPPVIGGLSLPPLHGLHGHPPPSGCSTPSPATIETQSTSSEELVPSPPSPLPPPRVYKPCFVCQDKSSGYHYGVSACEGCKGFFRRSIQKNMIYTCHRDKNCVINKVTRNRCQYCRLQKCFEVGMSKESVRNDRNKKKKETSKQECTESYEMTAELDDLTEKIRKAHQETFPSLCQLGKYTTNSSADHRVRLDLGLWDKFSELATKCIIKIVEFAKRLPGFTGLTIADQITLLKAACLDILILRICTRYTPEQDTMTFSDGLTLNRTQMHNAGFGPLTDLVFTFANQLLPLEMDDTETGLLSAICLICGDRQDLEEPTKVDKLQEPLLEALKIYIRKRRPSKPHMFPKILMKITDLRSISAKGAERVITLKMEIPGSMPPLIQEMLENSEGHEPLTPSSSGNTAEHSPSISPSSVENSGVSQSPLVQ

IGROV-1 [5] = assay: Percent level of apoptosis induced by 72 hr of exposure with IC80 in (IGROV-1) human ovarian carcinoma cells; assay type: functional
[6] = Concentration of compound required for inhibition of (IGROV-1/Pt1) human cisplatin resistant ovarian carcinoma cell growth by 50%; assay type: functional; procedure, shortened: as §1
[7] = Percent level of apoptosis induced by 72 hr of exposure with IC80 in (IGROV-1/Pt1) human cisplatin resistant ovarian carcinoma cells; assay type: functional
[8] = Effective concentration against retinoic acid receptor alpha in COS-7 cells co-expressing DR5-tk-CAT reporter; assay type: cell-based; procedure, shortened: as §2
[9] = biological target: T1, Retinoic acid receptor beta; assay: Effective concentration against retinoic acid receptor beta in COS-7 cells co-expressing DR5-tk-CAT reporter; assay type: cell-based; procedure, shortened: as §2
[10] = Effective concentration against retinoic acid receptor gamma in COS-7 cells co-expressing DR5-tk-CAT reporter; assay type: cell-based; procedure, shortened: as §2
[11] = Effective concentration against retinoic acid receptor alpha in COS-7 cells co-expressing DR5-tk-CAT reporter; value range (4.6-8.9); assay type: cell-based; procedure, shortened: as §2
[12] = Effective concentration against retinoic acid receptor gamma in COS-7 cells co-expressing DR5-tk-CAT reporter; value range (0.1-0.5); assay type: cell-based; procedure, shortened: as §2
[13] = biological target: T1, Retinoic acid receptor beta; assay: Effective concentration against retinoic acid receptor beta in COS-7 cells co-expressing DR5-tk-CAT reporter; value range (3.9-7.2); assay type: cell-based; procedure, shortened: as §2
[14] = Effective concentration against retinoic acid receptor gamma in COS-7 cells co-expressing DR5-tk-CAT reporter; value range (0.1-0.3); assay type: cell-based; procedure, shortened: as §2
[15] = Effective concentration against retinoic acid receptor alpha in COS-7 cells co-expressing DR5-tk-CAT reporter; value range (0.1-0.4); assay type: cell-based; procedure, shortened: as §2
[16] = biological target: T1, Retinoic acid receptor beta; assay: Effective concentration against retinoic acid receptor beta in COS-7 cells co-expressing DR5-tk-CAT reporter; value range (0.1-0.3); assay type: cell-based
[17] = Effective concentration against retinoic acid receptor gamma in COS-7 cells co-expressing DR5-tk-CAT reporter; value range (0.8-2.4); assay type: cell-based; procedure, shortened: as §2
[18] = biological target: T1, Retinoic acid receptor beta; assay: Effective concentration against retinoic acid receptor beta in COS-7 cells co-expressing DR5-tk-CAT reporter; value range (6.1-9.8); assay type: cell-based; procedure, shortened: as §2
[19] = Effective concentration against retinoic acid receptor alpha in COS-7 cells co-expressing DR5-tk-CAT reporter; value range (13.9-29.7); assay type: cell-based; procedure, shortened: as §2

Compound | IC50 (IGROV-1 [1]) | IC50 (NB-4) | Apoptosis (IGROV-1 [5]) | IC50 [6] | further results
Nc1ccccc1NC(=O)/C=C/c1ccc(-c2ccc(O)c(C34CC5CC(CC(C5)C3)C4)c2)cc1 | 2.1 µM | 1.8 µM | 8% | 2 µM | EC50 [2]: 0.9 µM; EC50 [3]: 18.2 µM; EC50 [4]: 17.6 µM
O=C(O)CCc1ccc(-c2ccc(O)c(C34CC5CC(CC(C5)C3)C4)c2)cc1 | 48.4 µM | 63.6 µM | 26% | 44.5 µM | –
O=C(O)/C=C/c1ccc(-c2cc(O)cc(C34CC5CC(CC(C5)C3)C4)c2)cc1 | 1.31 µM | 1.2 µM | – | – | –
O=C(O)/C(F)=C\c1ccc(-c2ccc(O)c(C34CC5CC(CC(C5)C3)C4)c2)cc1 | > 3 µM | 22.4 µM | – | > 3 µM | –
O=C(O)/C=C/c1ccc(-c2ccc(O)cc2)cc1 | 89 µM | 78.7 µM | 3% | 156 µM | Apoptosis [7]: 1%; EC50 [8]: > 100 µM; EC50 [9]: > 100 µM; EC50 [10]: > 100 µM
COC(=O)/C=C/c1ccc(-c2ccc(O)c(C34CC5CC(CC(C5)C3)C4)c2)cc1 | 0.61 µM | 18.2 µM | – | 3.5 µM | –
OC/C=C/c1ccc(-c2ccc(O)c(C34CC5CC(CC(C5)C3)C4)c2)cc1 | 10.8 µM | 9.1 µM | – | 10.6 µM | –
O=C(O)/C=C/c1ccc(-c2ccc(O)c(CC3CCCCC3)c2)cc1 | 2.58 µM | 2.2 µM | 25% | 2.3 µM | EC50 [11]: 6.4 µM; Apoptosis [7]: 9%; EC50 [12]: 0.2 µM; EC50 [13]: 5.3 µM
O=C(O)/C=C/c1ccc2c(ccc3cc(O)c(C45CC6CC(CC(C6)C4)C5)cc32)c1 | 2.2 µM | 1.5 µM | – | 2.1 µM | –
O=C(O)/C=C/c1ccc(-c2ccc(O)c(C34CC5CC(CC(C5)C3)C4)c2)c(Cl)c1 | 0.58 µM | 0.2 µM | 74% | 0.73 µM | –
O=C(O)/C(F)=C/c1ccc(-c2ccc(O)c(C34CC5CC(CC(C5)C3)C4)c2)cc1 | 0.37 µM | 0.081 µM | – | 0.63 µM | –
O=C(O)/C=C/c1ccc(-c2ccc(O)c(C34CC5CC(CC(C5)C3)C4)c2)cc1F | 0.2 µM | 0.17 µM | 47% | 0.43 µM | –
O=P(O)(O)/C=C/c1ccc(-c2ccc(O)c(C34CC5CC(CC(C5)C3)C4)c2)cc1 | > 20 µM | > 200 µM | – | > 20 µM | –
C/C(=C\c1ccc(-c2ccc(O)c(C34CC5CC(CC(C5)C3)C4)c2)cc1)C(=O)O | 7.19 µM | 2.3 µM | – | 10 µM | –
Cc1cc(O)c(C23CC4CC(CC(C4)C2)C3)cc1-c1ccc(/C=C/C(=O)O)cc1 | 1.14 µM | 1.7 µM | – | 2.92 µM | –
O=C(O)c1ccc(-c2ccc(O)c(C34CC5CC(CC(C5)C3)C4)c2)cc1 | > 3 µM | 35.2 µM | – | > 3 µM | –
O=C(O)C1CC1c1ccc(-c2ccc(O)c(C34CC5CC(CC(C5)C3)C4)c2)cc1 (stereo not given) | > 20 µM | 39.4 µM | – | > 20 µM | –
N#C/C=C/c1ccc(-c2ccc(O)c(C34CC5CC(CC(C5)C3)C4)c2)cc1 | 8.3 µM | 14.3 µM | 2% | 12.7 µM | –
O=C(O)/C=C/c1ccc(-c2ccc(O)c(-c3ccccc3)c2)cc1 | 19 µM | 45.3 µM | 7% | 12.5 µM | Apoptosis [7]: 1%; EC50 [8]: > 100 µM; EC50 [9]: > 100 µM; EC50 [10]: > 100 µM
O=Cc1cc(/C=C/C(=O)O)ccc1-c1ccc(O)c(C23CC4CC(CC(C4)C2)C3)c1 | 1.28 µM | 1.05 µM | 44% | 2.63 µM | –
O=C(O)/C=C/c1ccc(-c2ccc(O)c(Cl)c2)cc1 | 26 µM | – | – | – | –
O=C(O)/C=C/c1ccc(-c2ccc(O)c(C34CC5CC(CC(C5)C3)C4)c2)cc1 [ADAROTENE] | – | 0.082 µM | 65% | 0.4 µM | EC50 [14]: 0.1 µM; Apoptosis [7]: 30%; EC50 [15]: 0.2 µM; EC50 [16]: 0.2 µM
CC1(c2cc(-c3ccc(/C=C/C(=O)O)cc3)ccc2O)CCCCCCCCCCC1 | 3.57 µM | – | – | – | –
CCOP(=O)(/C=C/c1ccc(-c2ccc(O)c(C34CC5CC(CC(C5)C3)C4)c2)cc1)OCC | 19.7 µM | 1.7 µM | – | > 20 µM | –
O=C(O)C#Cc1ccc(-c2ccc(O)c(C34CC5CC(CC(C5)C3)C4)c2)cc1 | 1.15 µM | 1.2 µM | 52% | 1.52 µM | –
O=C(/C=C/c1ccc(-c2ccc(O)c(C34CC5CC(CC(C5)C3)C4)c2)cc1)Nc1ccc(O)cc1 | 6.6 µM | 2 µM | 2% | 10.5 µM | EC50 [17]: 1.4 µM; EC50 [18]: 7.7 µM; EC50 [19]: 20.3 µM
CC(C)(C)c1cc(-c2ccc(/C=C/C(=O)O)cc2)ccc1O | 30 µM | 42.3 µM | – | 30 µM | –
O=C(O)/C=C/c1ccc(-c2ccc(C34CC5CC(CC(C5)C3)C4)c(O)c2)cc1 | 6.13 µM | > 10 µM | 23% | – | –
O=C(O)c1ccc2cc(-c3ccc(O)c(C45CC6CC(CC(C6)C4)C5)c3)ccc2c1 [O-DEMETHYLATED ADAPALENE] | – | 0.4 µM | 38% | 0.62 µM | Apoptosis [7]: 25%
C/C(=C\C(=O)O)c1ccc(-c2ccc(O)c(C34CC5CC(CC(C5)C3)C4)c2)cc1 | 9.97 µM | 6.7 µM | 26% | 16.6 µM | –
